{"source": "ChEMBL document CHEMBL1158546", "about": "“Discovery of novel and potent leukotriene B4 receptor antagonists. Part 1” (J Med Chem, 2010)", "key": {"[1]": {"target": "T1, Leukotriene B4 receptor 1 (Homo sapiens, UniProt Q15722)", "T1 sequence (Q15722 whole entry)": "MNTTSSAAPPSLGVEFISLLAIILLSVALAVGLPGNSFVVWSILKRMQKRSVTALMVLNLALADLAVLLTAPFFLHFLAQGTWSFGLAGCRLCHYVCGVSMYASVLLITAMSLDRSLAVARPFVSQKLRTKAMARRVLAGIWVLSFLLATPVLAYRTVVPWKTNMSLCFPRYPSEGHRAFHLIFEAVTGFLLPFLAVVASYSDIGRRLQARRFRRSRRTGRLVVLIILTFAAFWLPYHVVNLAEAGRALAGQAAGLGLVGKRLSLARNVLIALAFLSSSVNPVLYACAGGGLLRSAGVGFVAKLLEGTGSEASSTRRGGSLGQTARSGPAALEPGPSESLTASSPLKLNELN", "assay": "Antagonist activity at BLT1 receptor expressed in human HL60 cells assessed as inhibition of LTB4-stimulated calcium flux after 30 mins", "format": "functional, cell-based, HL-60", "settings": "read-out: IC50; call rule not given here", "outline": "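HL-60 cells grown in RPMI-1640 with 20% FBS were plated at 2.0 × 10^5 cells/ml with 1 μM retinoic acid. They were dye-loaded in HBSS/20 mM HEPES/5 mM probenecid (0.05% BSA in the replacement buffer) for 1 h at 37 C. Compound (5 × 10^-11 to 3 × 10^-6 M final) was added for 30 min at room temperature, then 0.5 μM LTB4. Fluorescence was read every 1.5 s for 100 s and peak increase scored as % inhibition versus DMSO control.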"}, "[2]": {"assay": "Solubility of compound in small intestinal contents in the fed state at pH 5", "format": "ADME", "outline": "(§1)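 Solubility measured in simulated intestinal fluid at pH 5.0 (fed) or pH 6.5 (fasted), reported in μg/mL.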"}, "[3]": {"assay": "Solubility of compound in small intestinal contents in the fasted state at pH 6.5", "format": "ADME", "outline": "as §1"}, "[4]": {"system": "Neutrophil", "assay": "Inhibition of LTB4-stimulated human neutrophils migration after 30 mins by using CyQuant GR fluorescent dye", "format": "functional, cell-based", "settings": "Homo sapiens, Neutrophil, 0.5 h; read-out: IC50", "outline": "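Human blood neutrophils (95-97% pure, isolated over Lympholyte-poly) at 5 × 10^6 cells/mL were preincubated with compound (3 × 10^-12 to 1 × 10^-6 M final) for 30 min at 37 C. Migration toward 100 ng/mL LTB4 across a polycarbonate membrane ran 90 min at 37 C. Migrated cells were lysed with CyQuant GR and read at 480/520 nm. IC50 was taken from a sigmoidal fit of % inhibition.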"}, "[5]": {"target": "T2, Voltage-gated inwardly rectifying potassium channel KCNH2 (Homo sapiens, UniProt Q12809)", "T2 sequence (Q12809 whole entry)": "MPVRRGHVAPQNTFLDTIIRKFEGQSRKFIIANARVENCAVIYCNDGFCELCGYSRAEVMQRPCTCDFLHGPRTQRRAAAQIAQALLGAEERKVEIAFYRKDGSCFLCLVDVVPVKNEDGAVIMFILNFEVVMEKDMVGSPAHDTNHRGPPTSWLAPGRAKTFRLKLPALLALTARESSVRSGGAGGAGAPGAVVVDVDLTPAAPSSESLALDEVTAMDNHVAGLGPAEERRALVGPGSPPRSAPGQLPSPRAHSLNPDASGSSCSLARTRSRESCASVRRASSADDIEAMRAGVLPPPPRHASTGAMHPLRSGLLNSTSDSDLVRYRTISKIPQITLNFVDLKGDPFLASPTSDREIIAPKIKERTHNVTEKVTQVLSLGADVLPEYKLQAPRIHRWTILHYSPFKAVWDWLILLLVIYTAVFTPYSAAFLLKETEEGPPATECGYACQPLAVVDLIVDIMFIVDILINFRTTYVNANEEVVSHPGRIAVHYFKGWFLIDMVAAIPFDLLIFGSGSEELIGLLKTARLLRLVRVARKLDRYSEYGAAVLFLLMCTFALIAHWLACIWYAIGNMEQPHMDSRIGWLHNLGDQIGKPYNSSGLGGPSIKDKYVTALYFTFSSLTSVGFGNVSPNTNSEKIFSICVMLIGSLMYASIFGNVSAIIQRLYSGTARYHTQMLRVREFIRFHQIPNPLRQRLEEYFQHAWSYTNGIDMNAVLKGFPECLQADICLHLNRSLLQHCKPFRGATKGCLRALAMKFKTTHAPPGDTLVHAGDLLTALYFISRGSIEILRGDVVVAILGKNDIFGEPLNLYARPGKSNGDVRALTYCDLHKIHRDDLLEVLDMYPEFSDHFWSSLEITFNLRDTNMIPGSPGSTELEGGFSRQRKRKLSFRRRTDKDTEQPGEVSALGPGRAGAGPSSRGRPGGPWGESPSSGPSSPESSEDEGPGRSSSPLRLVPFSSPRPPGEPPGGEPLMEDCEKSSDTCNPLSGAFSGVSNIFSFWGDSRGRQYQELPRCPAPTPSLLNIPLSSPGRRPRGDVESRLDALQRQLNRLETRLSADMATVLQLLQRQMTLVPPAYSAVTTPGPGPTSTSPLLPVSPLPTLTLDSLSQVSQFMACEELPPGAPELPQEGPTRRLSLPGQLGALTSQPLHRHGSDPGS", "assay": "Inhibition of human ERG expressed in CHO cells at 3 uM assessed as reduction of current amplitude"}, "[6]": {"target": "Cytochrome P450 2C19 (Homo sapiens, UniProt P33261)", "sequence (P33261 whole entry)": "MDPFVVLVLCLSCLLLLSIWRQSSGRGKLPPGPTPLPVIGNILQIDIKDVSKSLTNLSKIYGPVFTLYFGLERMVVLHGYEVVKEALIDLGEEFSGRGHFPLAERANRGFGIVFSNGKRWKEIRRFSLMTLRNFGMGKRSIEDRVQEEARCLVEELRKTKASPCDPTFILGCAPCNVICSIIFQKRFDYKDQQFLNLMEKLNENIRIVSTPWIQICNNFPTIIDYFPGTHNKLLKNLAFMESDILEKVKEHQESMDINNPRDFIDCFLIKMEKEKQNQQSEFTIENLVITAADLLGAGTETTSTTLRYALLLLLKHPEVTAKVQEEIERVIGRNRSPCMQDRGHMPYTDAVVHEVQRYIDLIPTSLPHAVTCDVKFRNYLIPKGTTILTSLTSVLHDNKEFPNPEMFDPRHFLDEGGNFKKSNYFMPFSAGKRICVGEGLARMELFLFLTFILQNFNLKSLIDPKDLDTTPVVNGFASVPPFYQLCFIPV", "assay": "Inhibition of CYP2C19 fluorescence method", "format": "ADME", "outline": "(§2)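 Cytochrome P450 high-throughput panel (1A2, 2D6, 2C9, 2C19, 3A4) using fluorogenic substrates; IC50 reported.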"}, "[7]": {"target": "T3, Cytochrome P450 1A2 (Homo sapiens, UniProt P05177)", "T3 sequence (P05177 whole entry)": "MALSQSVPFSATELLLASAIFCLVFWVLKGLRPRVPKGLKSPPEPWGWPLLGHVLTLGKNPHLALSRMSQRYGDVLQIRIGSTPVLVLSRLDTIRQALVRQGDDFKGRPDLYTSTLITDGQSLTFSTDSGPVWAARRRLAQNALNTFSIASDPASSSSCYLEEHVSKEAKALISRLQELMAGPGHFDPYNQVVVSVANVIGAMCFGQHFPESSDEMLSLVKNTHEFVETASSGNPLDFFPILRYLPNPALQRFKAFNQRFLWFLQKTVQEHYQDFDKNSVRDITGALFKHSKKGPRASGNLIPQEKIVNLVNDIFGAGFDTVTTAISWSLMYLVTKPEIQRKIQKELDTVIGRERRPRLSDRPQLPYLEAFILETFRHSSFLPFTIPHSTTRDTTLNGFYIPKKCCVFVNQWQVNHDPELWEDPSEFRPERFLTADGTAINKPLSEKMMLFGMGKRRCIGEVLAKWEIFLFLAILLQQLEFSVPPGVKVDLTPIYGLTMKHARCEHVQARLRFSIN", "assay": "Inhibition of CYP1A2 by fluorescence method", "format": "ADME", "outline": "as §2"}, "[8]": {"target": "Cytochrome P450 2D6 (Homo sapiens, UniProt P10635)", "sequence (P10635 whole entry)": "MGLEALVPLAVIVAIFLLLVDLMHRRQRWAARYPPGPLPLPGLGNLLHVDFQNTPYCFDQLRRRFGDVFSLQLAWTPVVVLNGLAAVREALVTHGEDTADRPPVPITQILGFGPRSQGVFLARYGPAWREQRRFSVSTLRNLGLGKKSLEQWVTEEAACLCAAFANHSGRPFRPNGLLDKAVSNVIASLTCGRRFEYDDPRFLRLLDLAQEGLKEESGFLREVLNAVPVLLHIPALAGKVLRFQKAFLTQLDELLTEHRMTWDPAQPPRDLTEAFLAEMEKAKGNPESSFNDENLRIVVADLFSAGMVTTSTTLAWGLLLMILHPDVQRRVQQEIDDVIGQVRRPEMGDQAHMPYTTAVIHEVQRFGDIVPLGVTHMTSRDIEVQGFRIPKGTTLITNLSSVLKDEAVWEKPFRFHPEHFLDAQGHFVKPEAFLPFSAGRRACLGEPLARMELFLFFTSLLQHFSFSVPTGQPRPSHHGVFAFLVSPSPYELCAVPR", "assay": "Inhibition of CYP2D6 fluorescence method", "format": "ADME", "outline": "(§3)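 High-throughput CYP panel covering 1A2, 2D6, 2C9, 2C19 and 3A4, using fluorogenic substrates. IC50 was determined in μM.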"}, "[9]": {"assay": "Lipophilicity, log D of compound at pH 7.4", "settings": "buffer"}, "[10]": {"target": "T4, Cytochrome P450 2C9 (Homo sapiens, UniProt P11712)", "T4 sequence (P11712 whole entry)": "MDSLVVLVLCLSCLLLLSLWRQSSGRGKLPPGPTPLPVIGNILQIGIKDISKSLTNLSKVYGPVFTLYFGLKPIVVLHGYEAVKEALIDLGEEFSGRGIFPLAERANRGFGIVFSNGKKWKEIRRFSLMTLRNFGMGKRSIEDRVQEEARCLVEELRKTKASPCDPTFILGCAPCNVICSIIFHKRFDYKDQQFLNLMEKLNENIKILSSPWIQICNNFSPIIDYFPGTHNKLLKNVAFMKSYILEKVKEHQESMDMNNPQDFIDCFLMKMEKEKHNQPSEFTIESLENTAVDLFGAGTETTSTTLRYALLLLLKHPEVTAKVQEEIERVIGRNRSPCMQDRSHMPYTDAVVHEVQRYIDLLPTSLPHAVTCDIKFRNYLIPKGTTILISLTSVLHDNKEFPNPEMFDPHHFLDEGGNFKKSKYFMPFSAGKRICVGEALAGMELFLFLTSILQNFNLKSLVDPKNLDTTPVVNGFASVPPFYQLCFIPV", "assay": "Inhibition of CYP2C9 fluorescence method", "format": "ADME"}, "[11]": {"target": "Cytochrome P450 3A4 (Homo sapiens, UniProt P08684)", "sequence (P08684 whole entry)": "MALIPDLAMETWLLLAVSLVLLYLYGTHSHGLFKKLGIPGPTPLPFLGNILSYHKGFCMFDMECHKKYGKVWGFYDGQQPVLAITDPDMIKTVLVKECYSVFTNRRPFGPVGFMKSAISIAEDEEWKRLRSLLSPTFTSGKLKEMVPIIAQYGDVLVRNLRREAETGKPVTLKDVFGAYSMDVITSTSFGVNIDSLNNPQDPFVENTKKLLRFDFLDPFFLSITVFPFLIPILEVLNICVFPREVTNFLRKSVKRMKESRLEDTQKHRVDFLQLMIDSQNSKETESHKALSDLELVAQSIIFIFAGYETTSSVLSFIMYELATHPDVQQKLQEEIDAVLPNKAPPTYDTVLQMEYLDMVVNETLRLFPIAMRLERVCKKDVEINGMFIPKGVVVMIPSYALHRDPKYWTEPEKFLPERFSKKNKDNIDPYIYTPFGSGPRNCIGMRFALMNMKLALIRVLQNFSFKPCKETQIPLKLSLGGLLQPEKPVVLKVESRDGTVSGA", "assay": "Inhibition of CYP3A4 fluorescence method", "format": "ADME", "outline": "as §3"}, "[12]": {"target": "T2, Voltage-gated inwardly rectifying potassium channel KCNH2", "assay": "Inhibition of human ERG expressed in CHO cells assessed as reduction of current amplitude"}, "[13]": {"target": "T5, Leukotriene B4 receptor 2 (Homo sapiens, UniProt Q9NPC1)", "T5 sequence (Q9NPC1 whole entry)": "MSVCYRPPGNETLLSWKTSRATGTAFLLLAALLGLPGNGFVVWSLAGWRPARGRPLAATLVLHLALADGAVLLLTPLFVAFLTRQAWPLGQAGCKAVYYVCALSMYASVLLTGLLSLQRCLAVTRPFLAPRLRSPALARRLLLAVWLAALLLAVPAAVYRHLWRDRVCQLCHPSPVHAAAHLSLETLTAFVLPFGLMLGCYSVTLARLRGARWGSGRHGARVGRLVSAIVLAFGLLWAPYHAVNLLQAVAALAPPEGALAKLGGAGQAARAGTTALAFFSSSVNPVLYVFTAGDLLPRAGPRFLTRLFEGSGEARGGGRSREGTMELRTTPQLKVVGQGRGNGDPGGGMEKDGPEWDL", "assay": "Antagonist activity at FLAG-tagged human BLT2 receptor expressed in HEK293 cells assessed as inhibition of LTB4-stimulated calcium mobilization preincubated for 10 mins before LTB4 challenge", "format": "functional, cell-based"}, "[14]": {"target": "T1, Leukotriene B4 receptor 1", "assay": "Antagonist activity at FLAG-tagged human BLT1 receptor expressed in HEK293 cells assessed as inhibition of LTB4-stimulated calcium mobilization preincubated for 10 mins before LTB4 challenge", "format": "functional, cell-based"}, "[15]": {"target": "T4, Cytochrome P450 2C9", "assay": "Inhibition of CYP2C9 by LC/MS method", "format": "ADME"}}, "note": "pIC50: −log10 of the molar value.", "data": [{"compound": "O=C(O)CCCOc1cccc(CCCCCCOc2cc(-c3ccsc3)cc(-c3ccsc3)c2)c1CCC(=O)O", "values": [{"measurement": "pIC50", "setting": "[1]", "value": 9.24}]}, {"compound": "O=C(O)CCCOc1cccc(CCCCCCOc2cc(-c3ccsc3)cc(-c3ccnc(Cl)c3)c2)c1CCC(=O)O", "values": [{"measurement": "pIC50", "setting": "[1]", "value": 9.24}]}, {"compound": "O=C(O)CCCOc1cccc(CCCCCCOc2cc(-c3ccc(F)cc3)cc(-c3ccc4c(c3)OCCO4)c2)c1CCC(=O)O", "values": [{"measurement": "pIC50", "setting": "[1]", "value": 7.22}]}, {"compound": "COc1ccc(-c2cc(OCCCCCCc3cccc(OCCCC(=O)O)c3CCC(=O)O)cc(-c3ccc(OC)cc3)c2)cc1", "values": [{"measurement": "pIC50", "setting": "[1]", "value": 7.51}]}, {"compound": "O=C(O)CCCOc1cccc(CCCCCCOc2cc(-c3ccncc3)cc(-c3ccsc3)c2)c1CCC(=O)O", "values": [{"measurement": "pIC50", "setting": "[1]", "value": 9.70}]}, {"compound": "COc1ccc(-c2cc(OCCCCCCc3cccc(OCCCC(=O)O)c3CCC(=O)O)cc(-c3ccc4c(c3)OCO4)c2)cc1", "values": [{"measurement": "pIC50", "setting": "[1]", "value": 8.49}]}, {"compound": "O=C(O)CCCOc1cccc(CCCCCCOc2cc(-c3ccc4c(c3)OCO4)cc(-c3ccccc3F)c2)c1CCC(=O)O", "values": [{"measurement": "solubility", "setting": "[2]", "value": 38.1, "unit": "µg/mL"}, {"measurement": "solubility", "setting": "[3]", "value": 27.1, "unit": "µg/mL"}, {"measurement": "pIC50", "setting": "[4]", "value": 8.12}, {"measurement": "INH", "setting": "[5]", "value": "Not Active"}, {"measurement": "pIC50", "setting": "[6]", "value": "< 5.12"}, {"measurement": "pIC50", "setting": "[1]", "value": 9.21}, {"measurement": "pIC50", "setting": "[7]", "value": "< 5.12"}, {"measurement": "pIC50", "setting": "[8]", "value": "< 5.12"}, {"measurement": "logD", "setting": "[9]", "value": 2.44}, {"measurement": "pIC50", "setting": "[10]", "value": 5.12}, {"measurement": "pIC50", "setting": "[11]", "value": "< 5.12"}]}, {"compound": "O=C(O)CCCOc1cccc(CCCCCCOc2cc(-c3cncnc3)cc(-c3ccc4c(c3)OCO4)c2)c1CCC(=O)O", "values": [{"measurement": "pIC50", "setting": "[4]", "value": 9.70}, {"measurement": "pIC50", "setting": "[1]", "value": 9.42}]}, {"compound": "O=C(O)CCCOc1cccc(CCCCCCOc2cc(-c3cncnc3)cc(-c3ccsc3)c2)c1CCC(=O)O", "values": [{"measurement": "pIC50", "setting": "[4]", "value": 7.70}, {"measurement": "pIC50", "setting": "[1]", "value": 9.41}]}, {"compound": "O=C(O)CCCOc1cccc(CCCCCCOc2cc(-c3ccc(F)cc3)cc(-c3ccc(F)cc3)c2)c1CCC(=O)O", "values": [{"measurement": "pIC50", "setting": "[1]", "value": 8.07}]}, {"compound": "O=C(O)CCCOc1cccc(CCCCCCOc2cc(-c3ccccc3)cc(-c3ccccc3)c2)c1CCC(=O)O", "values": [{"measurement": "solubility", "setting": "[2]", "value": 338, "unit": "µg/mL"}, {"measurement": "solubility", "setting": "[3]", "value": 27.3, "unit": "µg/mL"}, {"measurement": "INH", "setting": "[5]", "value": "Not Active"}, {"measurement": "pIC50", "setting": "[6]", "value": "< 5.12"}, {"measurement": "pIC50", "setting": "[1]", "value": 9.68}, {"measurement": "pIC50", "setting": "[7]", "value": "< 5.12"}, {"measurement": "pIC50", "setting": "[12]", "value": "< 5.52"}, {"measurement": "pIC50", "setting": "[13]", "value": 6.20}, {"measurement": "pIC50", "setting": "[14]", "value": 7.41}, {"measurement": "pIC50", "setting": "[8]", "value": "< 5.12"}, {"measurement": "logD", "setting": "[9]", "value": 0.7}, {"measurement": "pIC50", "setting": "[10]", "value": "< 4.30"}, {"measurement": "pIC50", "setting": "[15]", "value": "< 4.90"}, {"measurement": "pIC50", "setting": "[11]", "value": "< 5.12"}]}]}
